# Measured values pooled from the literature.
# Lines come from different studies, so protocols differ.
# CYP2C9: Cytochrome P450 2C9 (CYP2C9, Homo sapiens, UniProt P11712)
# FABP4: Fatty acid-binding protein, adipocyte (FABP4, Homo sapiens, UniProt P15090)
# AKT1: RAC-alpha serine/threonine-protein kinase (AKT1, Homo sapiens, UniProt P31749)
# CDK9 with cyclin T1: Cyclin-dependent kinase 9, with cyclin T1 (CDK9, Homo sapiens, UniProt P50750)
SMILES,target,assay,system,conditions,measurement,value
O=c1c(-c2ccc(O)cc2)coc2cc(O)ccc12,CYP2C9,"enzyme activity, inhibitor","human, liver microsomes",15 min,Ki,7.85 µM
CCCCCCCCCCCC(=O)O,FABP4,"ligand displacement, fluorescence",,,Ki,0.827 µM
CCOc1cccc(C(=O)CC(SCc2cccc(Br)c2)C(=O)O)c1 (stereo not drawn),AKT1,"ligand displacement, FP",,,Ki,81 µM
O=S(=O)(O)c1cccc2cccc(Nc3ccccc3)c12,FABP4,"binding, fluorescence",,,Kd,0.508 µM
CN(C)C(=O)c1cc2cnc(Nc3ccc(-c4ccc5c(=O)cc(N6CCOCC6)oc5c4)c(F)c3)nc2n1C1CCCC1,CDK9 with cyclin T1,"enzyme activity, inhibitor, radiometric",,,IC50,0.00325 µM
CCOc1ccccc1C(=O)CC(SCc1ccc(Cl)cc1)C(=O)O (stereo not drawn),AKT1,"ligand displacement, FP",,,Ki,> 1000 µM
CCCCCCCC(=O)O,FABP4,"ligand displacement, fluorescence",,,Ki,13.5 µM
CN1CCN(c2cc(=O)c3ccc(Nc4ncc5cc(C(=O)N(C)C)n(C6CCCC6)c5n4)cc3o2)CC1,CDK9 with cyclin T1,"enzyme activity, inhibitor, radiometric",,,IC50,0.0012 µM
CCOC(=O)c1cc(-c2ccc(OCC)cc2)oc1-c1ccc(Cl)cc1,AKT1,"ligand displacement, FP",,,Ki,> 100 µM
CN(C)C(=O)c1cc2cnc(Nc3cccc(-c4cccc5c(=O)cc(N6CCOCC6)oc45)c3)nc2n1C1CCCC1,CDK9 with cyclin T1,"enzyme activity, inhibitor, radiometric",,,IC50,> 10 µM
CCOc1ccc(C(=O)CC(SCc2ccc(Cl)cc2)C(=O)O)cc1 (stereo not drawn),AKT1,"ligand displacement, FP",,,Ki,96 µM
Fc1c[nH]c2nccc(-c3ccc(C4CCNCC4)cc3)c12,AKT1,"target engagement in cells, BRET",,,IC50,17.1 µM
CCCCCCCCCCCCC(=O)O,FABP4,"ligand displacement, fluorescence",,,Ki,1.32 µM
CN(C)C(=O)c1cc2cnc(Nc3ccc4c(=O)cc(N5CCOCC5)oc4c3)nc2n1C1CCCC1,CDK9 with cyclin T1,"enzyme activity, inhibitor, radiometric",,,IC50,0.0011 µM
CC(C)(C)Cc1ccc(O)c(O)c1,"Peroxiredoxin-5, mitochondrial (PRDX5, Homo sapiens, UniProt P30044)","binding, NMR",,,Kd,20 µM
COc1ccc(-c2coc3cc(O)ccc3c2=O)cc1O,CYP2C9,"enzyme activity, inhibitor","human, liver microsomes",15 min,Ki,26 µM
Cc1cc(-c2ccnc3[nH]cc(F)c23)cc(F)c1[C@@]1(O)[C@H](C)CN(C2CCS(=O)(=O)CC2)C[C@@H]1C,AKT1,"cell-free assay, TR-FRET",,,Kd,0.724 µM
O=C(O)C(F)(F)C(F)(F)C(F)(F)C(F)(F)F,FABP4,"ligand displacement, fluorescence",,,Ki,329 µM
CCOc1ccc(C(=O)CC(SCc2ccc(Br)cc2)C(=O)O)cc1 (stereo not drawn),AKT1,"ligand displacement, FP",,,Ki,279 µM
O=C(O)C(F)(F)C(F)(F)C(F)(F)C(F)(F)C(F)(F)C(F)(F)C(F)(F)C(F)(F)C(F)(F)C(F)(F)C(F)(F)C(F)(F)C(F)(F)C(F)(F)C(F)(F)F,FABP4,"ligand displacement, fluorescence",,,Ki,1.31 µM
COc1ccccc1C(=O)CC(SCc1ccc(Cl)cc1)C(=O)O (stereo not drawn),AKT1,"ligand displacement, FP",,,Ki,507 µM
OC1(c2ccc(-c3ccnc4[nH]cc(F)c34)cc2)CNC1,AKT1,"target engagement in cells, BRET",,,IC50,22.8 µM
CCOc1ccc(C(=O)CC(SCc2cccc(Br)c2)C(=O)O)cc1 (stereo not drawn),AKT1,"ligand displacement, FP",,,Ki,58.4 µM
CN(C)C(=O)c1cc2cnc(Nc3ccc(C(=O)NCCCCCCOc4cccc5c4C(=O)N(C4CCC(=O)NC4=O)C5=O)cc3)nc2n1C1CCCC1 (stereo not drawn),"Cyclin-dependent kinase 9 (CDK9, Homo sapiens, UniProt P50750)","binding, competition with immobilised ligand",,,Kd,< 0.2 µM
